This sample holds only a part of the variants without activity.
B1: tRNA (parent)
chain: GUUCCGUUGGCGUAAUGGUAACGCGUCUCCCUCCUAAGGAGAAGACUGCGGGUUCGAGUCCCGUACGGAACG

Variants of: B1
Assay: yeast fitness relative to wild type (ratio to wild type); higher = fitter; tRNA-Arg(CCU), competitive growth, 37 C, YPD
Outline: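 Changes in genotype frequencies gave Darwinian fitness relative to wild type. Frequencies were read by 100-nucleotide paired-end sequencing of gene amplicons before and after pooled Saccharomyces cerevisiae strains, carrying tRNA-Arg(CCU) gene variants at the native locus, were competed in YPD at 37°C for 24 hours in six replicates. A genotype was kept only with ≥ 100 starting reads, and estimates < 0.5 were set to 0.5.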

G18A G48A A57C U59C and G18A C30G cannot be ordered by yeast fitness: at most 0.5 for the first, at most 0.5 for the second.

First: G18A C62A
Second: G18A G50C C55G C62A
The yeast fitness of the first is lower: 0.513 for the first, 0.561 for the second.

Compared with G18A A20U A42G, G18A A20U C22U U28A C33U G44C is higher in yeast fitness: at most 0.5 for the first, 0.524 for the second.

Compared with U19A C27U, G18A G51C is lower in yeast fitness: 1.02 for the first, at most 0.5 for the second.

First: U19A C22U A37C G38C
Second: G18A C34G C55G A65U
The yeast fitness of the first is higher: 0.516 for the first, at most 0.5 for the second.

First: G18A G51A A57U
Second: G18A U32G A69G
The yeast fitness of the first is higher: 0.536 for the first, at most 0.5 for the second.

G18A G25C A43U U59A G63A and G18C G23A G25A C49U C60G cannot be ordered by yeast fitness: at most 0.5 for the first, at most 0.5 for the second.

Compared with G18C A45C G52A A65C, U19A C27U G44A is higher in yeast fitness: at most 0.5 for the first, 0.781 for the second.

Compared with U19A C27U C55U, G18C C30U A45U is lower in yeast fitness: 0.572 for the first, 0.549 for the second.

First: U19A C29G G48A C61A
Second: G18C U19C
The yeast fitness of the first is higher: 0.683 for the first, 0.587 for the second.

First: G18A G25C A43U
Second: G18A U64C
The yeast fitness of the first is lower: 0.6 for the first, 0.66 for the second.

Going from G18A C30G G38C to G18C C49U G56C G58A, the yeast fitness falls from 0.529 to at most 0.5.

Compared with G18C C29G A45G C66U, G18A C46U G50U C60G A70G is lower in yeast fitness: 0.613 for the first, at most 0.5 for the second.

First: G18A C29U
Second: U19A C27U A43U C55U
The yeast fitness of the first is higher: 0.813 for the first, at most 0.5 for the second.

Compared with G18A C22U A40C G68C, U19A C22G is higher in yeast fitness: at most 0.5 for the first, 0.919 for the second.

G18C C22G C31U U59A G63A and G18C G25C U28G A42G U47C C49U A57U cannot be ordered by yeast fitness: at most 0.5 for the first, at most 0.5 for the second.

Compared with U19A C22G A70U, G18C U28G A36C G38C is lower in yeast fitness: 0.509 for the first, at most 0.5 for the second.

G18A C31G U47C and G18C U19G A20G C33A U35C C66A cannot be ordered by yeast fitness: at most 0.5 for the first, at most 0.5 for the second.

G18C U26G C55G and G18A C30G G41C cannot be ordered by yeast fitness: at most 0.5 for the first, at most 0.5 for the second.

G18A G23A A43C U59A and G18C G51C C61G A70C cannot be ordered by yeast fitness: at most 0.5 for the first, at most 0.5 for the second.

Going from G18C U19G C27U A43U A65U to G18C C22U G56C, the yeast fitness rises from at most 0.5 to 0.542.

Compared with G18C G23A C24U C61U, G18A A43U is higher in yeast fitness: at most 0.5 for the first, 0.637 for the second.

G18A G25A C46U U59C G68A and G18A C29U C30U A57G cannot be ordered by yeast fitness: at most 0.5 for the first, at most 0.5 for the second.

Going from G18A G67A to G18A G67U, the yeast fitness rises from 0.675 to 0.75.

Compared with G18A G67C, U19A C30G A36G C61G is lower in yeast fitness: 0.841 for the first, at most 0.5 for the second.

G18A C34U and G18C U19C A21G C61U cannot be ordered by yeast fitness: at most 0.5 for the first, at most 0.5 for the second.

G18A C33U A57G and G18C U19A A36U cannot be ordered by yeast fitness: at most 0.5 for the first, at most 0.5 for the second.

First: G18A C62U U64A
Second: G18A C34U C60U
The yeast fitness of the first is higher: 0.517 for the first, at most 0.5 for the second.

G18C C46U C61G and U19A C30U G38C U53G cannot be ordered by yeast fitness: at most 0.5 for the first, at most 0.5 for the second.

Going from G18C C24G C34U C49A U64C G67A to G18C G63A, the yeast fitness rises from at most 0.5 to 0.535.

G18C G23C G39A and G18C A20G C29A C49U A69U cannot be ordered by yeast fitness: at most 0.5 for the first, at most 0.5 for the second.

First: G18A G68C
Second: G18A G25C C30G G41U C55G
The yeast fitness of the first is higher: 0.662 for the first, at most 0.5 for the second.

First: G18C G39C G50A
Second: G18A G44C A65U
The yeast fitness of the first is lower: at most 0.5 for the first, 0.537 for the second.

Compared with U19A C22G C30G A42G C46G, G18C C62G C66A is lower in yeast fitness: 0.741 for the first, at most 0.5 for the second.

First: G18A A36C G48A
Second: U19A C22G G23C C30G C34A
The yeast fitness of the first is lower: at most 0.5 for the first, 0.519 for the second.

Compared with G18A C31U G41A, G18A C34U G48A A65C is lower in yeast fitness: 0.647 for the first, at most 0.5 for the second.

G18A G44A A57G and U19A C24U G38A U54C C62U C66A cannot be ordered by yeast fitness: at most 0.5 for the first, at most 0.5 for the second.

Compared with G18A A42G, G18A C33U C46G is lower in yeast fitness: 0.692 for the first, 0.634 for the second.

Going from G18A C30G G44C to G18A A36U C61A, the yeast fitness falls from 0.646 to at most 0.5.

Compared with G18C C33A U54A C62A, U19A C30A A45U G50C is higher in yeast fitness: 0.577 for the first, 0.62 for the second.

First: G18C A45C A65C
Second: G18A A21U U32A G56A
The yeast fitness of the first is higher: 0.598 for the first, 0.561 for the second.

G18A C22A A37C G41C C55G U64A and G18C C22A U32C A45C C46U A65C cannot be ordered by yeast fitness: at most 0.5 for the first, at most 0.5 for the second.

G18C C29U C30U G67A and U19A C22U U32C C60G cannot be ordered by yeast fitness: at most 0.5 for the first, at most 0.5 for the second.

G18A C31G G41A G52C C60U C62G C66G and G18A A20G U26G G50C G63C cannot be ordered by yeast fitness: at most 0.5 for the first, at most 0.5 for the second.

Going from U19A A40G to G18A C31G C34A U47C, the yeast fitness falls from 0.75 to at most 0.5.

Going from G18C A42C A43C C66G to U19A C24G, the yeast fitness rises from at most 0.5 to 0.633.

Compared with U19A C24A, U19A C24U is higher in yeast fitness: 0.598 for the first, 1.03 for the second.

First: G18A A20G U35C G58A C60G
Second: G18C C31A A43G G58C A65G
The yeast fitness of the first is higher: 0.558 for the first, at most 0.5 for the second.

Going from G18A U47A to U19A A43C A69U, the yeast fitness falls from 0.824 to 0.56.

G18C C49U C62U and G18C C49G C61G cannot be ordered by yeast fitness: at most 0.5 for the first, at most 0.5 for the second.

U19A C30G G39C U53C C55A and G18C U19G A45C G67A cannot be ordered by yeast fitness: at most 0.5 for the first, at most 0.5 for the second.

Going from G18C C55G to G18C C55U, the yeast fitness falls from 0.585 to 0.532.

G18A U53A U54G and U19A C24U C29A U54A cannot be ordered by yeast fitness: at most 0.5 for the first, at most 0.5 for the second.

Compared with G18C A70C, U19A A42U C46G is higher in yeast fitness: 0.687 for the first, 0.988 for the second.

Going from U19A C24G C33G C34G to G18A U19A C61U, the yeast fitness rises from 0.528 to 0.61.

Compared with G18A C34U A36G, G18C A40G is higher in yeast fitness: 0.525 for the first, 0.64 for the second.

U19A A40C C55A C66A and G18C G23A G25C A37G A43C C55G G63A G68A cannot be ordered by yeast fitness: at most 0.5 for the first, at most 0.5 for the second.

G18C C29U A43G C49A and G18A C27U A37G A70C cannot be ordered by yeast fitness: at most 0.5 for the first, at most 0.5 for the second.

Going from G18A A21C G39A C55U C60G A69U to G18C U59A, the yeast fitness rises from 0.523 to 0.631.

First: G18C A21C C27U A37U
Second: G18A C27A
The yeast fitness of the first is lower: at most 0.5 for the first, 0.726 for the second.

G18C G23A G25C A37G A43C and G18A A20U A36U C62U cannot be ordered by yeast fitness: at most 0.5 for the first, at most 0.5 for the second.

Compared with G18C C66U, G18C C27U C55G A65G G68C is lower in yeast fitness: 0.59 for the first, at most 0.5 for the second.

Going from G18C A36U C55U U59A to G18U G39A, the yeast fitness rises from at most 0.5 to 0.594.

First: U19A A40G C60U U64C
Second: G18C U26A U53C
The yeast fitness of the first is higher: 0.705 for the first, 0.549 for the second.

G18U U26A C49U G50C and U19A A21G A43C G51C cannot be ordered by yeast fitness: at most 0.5 for the first, at most 0.5 for the second.

Going from G18A A40G to U19A C24A C31G G68C, the yeast fitness falls from 0.74 to at most 0.5.

First: G18A A70U
Second: G18U C30U C49G
The yeast fitness of the first is higher: 0.956 for the first, at most 0.5 for the second.

G18A G68C A69U and G18C G52A A57U A65C cannot be ordered by yeast fitness: at most 0.5 for the first, at most 0.5 for the second.

G18C C24A A57C C66U A69C and G18A C30A U32A U35G cannot be ordered by yeast fitness: at most 0.5 for the first, at most 0.5 for the second.

U19A C24G C27U C30A U64A A70C and G18C G23C G48A cannot be ordered by yeast fitness: at most 0.5 for the first, at most 0.5 for the second.

Compared with G18C C29G A36C G44C G50A C66A, G18A G25A C31U is higher in yeast fitness: at most 0.5 for the first, 0.63 for the second.

G18A C24A C31A and G18C A21G G23A A43C cannot be ordered by yeast fitness: at most 0.5 for the first, at most 0.5 for the second.

Going from G18A C46A G63C to G18A U19A A70U, the yeast fitness rises from 0.604 to 0.657.

Compared with G18C A57G, G18A A42C A69U is lower in yeast fitness: 0.715 for the first, 0.542 for the second.

G18C C31G A42G G67A and G18A A42C G48A C60A cannot be ordered by yeast fitness: at most 0.5 for the first, at most 0.5 for the second.

G18C U28A A42U and G18C A37U A40U U64C G67A cannot be ordered by yeast fitness: at most 0.5 for the first, at most 0.5 for the second.

Compared with G18A U26A C27U C49U G58A, U19A C27A C31A A57C is higher in yeast fitness: at most 0.5 for the first, 0.799 for the second.

Going from G18C G58A to G18C G58C, the yeast fitness falls from 0.701 to 0.635.

G18A C30U U47G and G18A G41C U54A G63A cannot be ordered by yeast fitness: at most 0.5 for the first, at most 0.5 for the second.

G18U U32C A45G A57G and U19A A21G C27U C33U cannot be ordered by yeast fitness: at most 0.5 for the first, at most 0.5 for the second.

Going from G18C U47A to G18C A21G G67A, the yeast fitness falls from 0.553 to at most 0.5.

Going from G18A G50A to U19A C22G C34U A42G A43G G51A A70U, the yeast fitness falls from 0.853 to at most 0.5.

Compared with U19A A43U, G18A A20U A36U A65C is lower in yeast fitness: 1 for the first, 0.706 for the second.

Work on U19A C24A C31G C62U G68C yielded a yeast fitness of 0.535.
